The subject of the data set is MS2 coat protein. The data set can be described thus: apparent Kd, MS2 coat protein; higher = weaker binding; RNA-MaP array; FMN 200 µM where present. The procedure, abridged:
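Designs on Illumina sequencing-chip clusters, transcribed by stalled E. coli RNA polymerase, were exposed to SNAP-549-labelled MS2 coat protein in doubling steps from 0.7 or 1.5 nM up to 3 µM, without and then with constant ligand. The buffer held 100 mM Tris-HCl pH 7.5, 80 mM KCl, 4 mM MgCl2, BSA, DTT, yeast tRNA and Tween-20. Apparent Kd values are medians of filtered per-cluster binding-curve fits to green signal normalised to red-channel RNA signal and control-cluster median Fmax.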

Setting [1] is: designed as: ON switch for flavin mononucleotide, no ligand.
Where [2] appears, read: ligand present: flavin mononucleotide, designed as: ON switch for flavin mononucleotide.
The mark [3] stands for this setting: designed as: OFF switch for flavin mononucleotide, no ligand.
Setting [4] is: ligand present: flavin mononucleotide, designed as: OFF switch for flavin mononucleotide.

A word on the apparent Kd: it is a dissociation constant that holds for the conditions of the assay. In the case of “GGGUACAUCGGAGGAUAUCAUGUAAAUACAUGAGGAUCACCCAUGUCGAUGGAGACAUCGGAGAUUGAGAAGGCCUAUGUACCG”, the “apparent Kd” value is, setting by setting: under setting [1], 194 nM; under setting [2], 9.34 nM.

On to “GGAUCGAAUGUGAGGAUAUGCUGGUCCUUGGAUCAGCAGAAGGCACAUGAGGAUCACCCAUGUCCUCUCGGUCC”, for which the “apparent Kd” value is, setting by setting: under setting [3], 248 nM; under setting [4], 458 nM.

“GCAUACAUUCGAGGAUAUCGGUGAACAAAUUAACGAGAAGGCGAUAGAAUGUCUCAUCUUAUGAACAUGAGGAUCACCCAUGUA”: the “apparent Kd” value under setting [1] was determined as 30 nM and the “apparent Kd” value under setting [2] amounted to 26.2 nM.

In the case of “GGUCGUCACAUCUACAUGAGGAUCACCCAUGUCAAAAGACAUGAGGAUAUGCUACCUAAUUGGUAGCAGAAGGCAUGGACGACC”, the “apparent Kd” value under setting [1] was 1290 nM and the “apparent Kd” value under setting [2] stood at 72 nM.

As to “UGCAUACAUGAGGAUCACCCAUGUCAACUUAGUCGAGGAUAUGGGCAGCCCUGAGGCGAACCAGAAGGCGAAUUGU”, the “apparent Kd” value is, setting by setting: under setting [1], 73.5 nM; under setting [2], 26.4 nM.

As to “AUGUUGUCAGGAUAUCGUUAAUUUAGUUGUUUGUAUUAGUUCGAGAAGGGACAUGAGGAUCACCCAUGUUUGUA”, the “apparent Kd” value under setting [3] was 32 nM and the “apparent Kd” value under setting [4] was 44 nM.

For the sequence “CAGGUAGACUGAGGAUAUACAAUAAACAGCUAGUCUAUCUAGCUGUCUACAUGAGGAUCACCCAUGUAGAAGGCAGUCUGCCUG”, the “apparent Kd” value under setting [3] amounted to 17 nM and the “apparent Kd” value under setting [4] is 17.4 nM.

As for “CCUAGUGUGCAGAAGGAGAGUUAACUGCCCGUCGAUGGACUGCACAGAGCUCUAGGAUAUGCACAUGAGGAUCACCCAUGUGCU”, the “apparent Kd” value under setting [3] turned out to be 6.53 nM and the “apparent Kd” value under setting [4] was determined as 7.76 nM.

With “AAUUAAGAUCAAGGAUAUCACGUCGAAUAGACGUGAGAAGGUGAUCCAUACAUGAGGAUCACCCAUGUAUAACAUGAAUUAAUU”, the “apparent Kd” value reads like this: under setting [1], 923 nM; under setting [2], 170 nM.

As for “AUGGUUGUCGAGGAUAUGCACCGGCUCGCUGACGCAGAAGGCGACACAUGAGGAUCACCCAUGUCGGUUCGCGU”, the “apparent Kd” value was found to be 22.4 nM under setting [3] and 51.4 nM under setting [4].

With “UAAAAGUGAGGAUAUCCAAUAUAUGACAUGAGGAUCACCCAUGUUUCCACUCGUACCUCCGGAGAAGGCACAAAGU”, the “apparent Kd” value is, setting by setting: under setting [3], 29.5 nM; under setting [4], 28.5 nM.

Regarding “UGAACCUUCACAGGAUAUCAUGCGAAAAUUGCGUGAGAAGGGUGAAUAUGGUGUUCAUAGUUGCACAUGAGGAUCACCCAUGUA”, the “apparent Kd” value reads like this: under setting [1], 191 nM; under setting [2], 128 nM.

For “AUGCUAUACGAAGGAUAUGGUUACAUGAGGAUCACCCAUGUAAUUUUUGUGAUCUUGUUUAAGUUCCAGAAGGUCGUAUAGCUA”, the “apparent Kd” value was determined as 42.2 nM under setting [3] and 156 nM under setting [4].

With “AGUAGAUCAGGAUAUACGUAAAUGGUAAUUAUGUAACUUUUACAUGAGGAUCACCCAUGUAGAAGGGAUCUACA”, the “apparent Kd” value by setting is: under setting [3], 17.5 nM; under setting [4], 18.1 nM.

Turning to “GCGGUACAUGAGGAUCACCCAUGUCAGGAUAUCCGCUGUUUGUCGAUUGGCAGGCGGUGGAGAAGGGACCUCGC”, the “apparent Kd” value by setting is: under setting [3], 97.5 nM; under setting [4], 98.5 nM.

As to “UUAGGACGAAACAUGAGGAUCACCCAUGUGUUAUAAUUAAUAUAGGAUAUGUUUAUACUUUUUGGGCAGAAGGAUGAUAAUGCU”, the “apparent Kd” value under setting [1] is 19.7 nM and the “apparent Kd” value under setting [2] amounted to 15.4 nM.

Regarding “GACGAGUGAGGAUAUGGUGAGUAGUGCCUGAGCGCUGCUCACCAGAAGGCACAUGAGGAUCACCCAUGUAUGUC”, the “apparent Kd” value under setting [3] came to 13.5 nM and the “apparent Kd” value under setting [4] was 17.6 nM.

In the case of “GAUCCUUCUGUUAGGAUAUGCUUUGGGCUUCCGCAGCAGAAGGAACAUGAGGAUCACCCAUGUCCGAUGCCGUC”, the “apparent Kd” value is, setting by setting: under setting [3], 80.5 nM; under setting [4], 98 nM.

As for “GGAAAAUUGAUCCCUUUUUAUUACAUGAGGAUCACCCAUGUGCAGGAUAUCGAUUAUUAUAGUUUCGAGAAGGGCAAGAAUUGU”, the “apparent Kd” value was found to be 40.3 nM under setting [3] and 276 nM under setting [4].

As to “AAAAGAACGGCAGGAUAUGCAAGCACUGACCUCCCAAAAUAAAGAAACAUGAGGAUCACCCAUGUGCAGAAGGGCCAAAAGUGC”, the “apparent Kd” value is, setting by setting: under setting [3], 13.6 nM; under setting [4], 12.3 nM.

Consider “UGUACUAUAAGGUUAAUUGUAUAUUGAGAAGGCAUUCACAUGAGGAUCACCCAUGUAACAUGGGAUGAGGAUAUCAUUUUGUAC”, for which the “apparent Kd” value is, setting by setting: under setting [1], 232 nM; under setting [2], 32.6 nM.

For “CUGGGCGGAGGAUAUGCGGGUUGGGCAUAAGUUCGGCUGGGACAUGAGGAUCACCCAUGUAGAAGGUUGUUCGG”, the “apparent Kd” value under setting [3] was determined as 40.3 nM and the “apparent Kd” value under setting [4] was 40 nM.

With “GUUAAACAUGAGGAUCACCCAUGUAAGGAUAUGCUGCGGUCGCGAUGACGUGACUGCAGCAGAAGGUACAAAUG”, the “apparent Kd” value is 86.8 nM under setting [3] and 96.5 nM under setting [4].

Regarding “AUAUAUAUAGGAUAUACAUGAGGAUCACCCAUGUGCUUCAGCUAGGAGACUAGCAUUGGUAGAAGGAUAUAUAU”, the “apparent Kd” value is 16.1 nM under setting [3] and 26.1 nM under setting [4].

Take “AGCUACGUUUCGUAGCAGUGUCAUCGAGAAGGCCCUUACGUGACAACAUGAGGAUCACCCAUGUGGGAGGAUAUCGAUGAUACA”: the “apparent Kd” value is, setting by setting: under setting [1], 11.8 nM; under setting [2], 11.5 nM.

“CAUCUGGUGCAGAAGGGACAUAGGGUCCUUUGGUCGCUAAGUAUCCCACAUGAGGAUCACCCAUGUCAGGAUAUGUAUCUGGAU”: the “apparent Kd” value was 15.9 nM under setting [3] and 30.1 nM under setting [4].

For the sequence “GGUACUCAAAGAGUACGGAGUCGAACAUGAGGAUCACCCAUGUAGGAUAUGCAAAGCUAGAAGUAGCAGAAGGACAUGUGCAGC”, the “apparent Kd” value came out at 15 nM under setting [3] and 17.1 nM under setting [4].

Take “CGAAGAAAGUAGAAGGCAGUCUUAAAAUAGGACUGAGGAUAUACAUGAGGAUCACCCAUGUACUCCUUUAAUAUCUUUGAAAUA”: the “apparent Kd” value came to 5.5 nM under setting [3] and 5.25 nM under setting [4].

For “GUUAUGUUAGGAUAUGCUUAUGGUGGAUAAUCAGAUAUGAUGCAGAAGGGACAUGAGGAUCACCCAUGUACUGU”, the “apparent Kd” value is, setting by setting: under setting [3], 21 nM; under setting [4], 23.8 nM.

With “CGCCUGUAAGGAUAUUAGUAGUAGUCAGAAAAGACUAUUACUGAGAAGGUACAUGAGGAUCACCCAUGUUGGCG”, the “apparent Kd” value reads like this: under setting [3], 15.3 nM; under setting [4], 20.4 nM.

Consider “UCAUUUCAGUUAGGAUAUUAAAACAUGACGAUACAUGAGGAUCACCCAUGUUAAGAAGGAACUAAUACAUAUAAUGCAAUGUUC”, for which the “apparent Kd” value under setting [3] was 15.9 nM and the “apparent Kd” value under setting [4] was 13.2 nM.

Consider “UGGUACAUGGGAGGAUAUCAUGUAGAGACAUGAGGAUCACCCAUGUCGAUGGAGACAUCGGAGAUUGAGAAGGCCCAUGUACCU”, for which the “apparent Kd” value runs as follows: under setting [1], 152 nM; under setting [2], 23.1 nM.

“AAAGUACAUGAGGAUCACCCAUGUUGGAACAAAGCAGGAUAUGUACAAAAGGAAAUAAAUACAGAAGGGCUAAGAA”: the “apparent Kd” value is, setting by setting: under setting [1], 36.5 nM; under setting [2], 21.2 nM.

Take “UACAUGUGAGGAUAUGUACGAGACCCUGACGGGCCUCGCAGGCAGAAGGCACAUGAGGAUCACCCAUGUGACCG”: the “apparent Kd” value is, setting by setting: under setting [3], 27.2 nM; under setting [4], 99.1 nM.

In the case of “GUAGCAUACCGAGGAUAUUCAUAUAAUAAGUAAACAUGAGGAUCACCCAUGUAGCGAAAGCCUUGGGAGAAGGCGGAAUGCUAC”, the “apparent Kd” value came to 346 nM under setting [1] and 52 nM under setting [2].

Turning to “AGCAUGUAAGGAUAUGCAAGUGGCACGGAUAGUACCAGAAAGCAGAAGGUACAUGAGGAUCACCCAUGUGCUCC”, the “apparent Kd” value was 26.8 nM under setting [3] and 94.9 nM under setting [4].

As for “AGACCGCUACGCCGGUUUCACGCACAGGAUAUGCGGUUACAUGAGGAUCACCCAUGUGGCCAUGUGCAGAAGGGUGGUUCGUUA”, the “apparent Kd” value reads like this: under setting [1], 36.1 nM; under setting [2], 11.5 nM.

As to “UGUGCUGAAGGAUAUGCGUAAGCUCGGUGACGAGCAGAUCUACAUGAGGAUCACCCAUGUAGAAGGUCAGUACU”, the “apparent Kd” value by setting is: under setting [3], 16 nM; under setting [4], 18.4 nM.

Take “UUGGUGUCAGGAUAUGCUUAAUGUGUUUUAUUAUAAUAUAUACAUGAGGAUCACCCAUGUAGAAGGGACGUUGU”: the “apparent Kd” value came out at 60.6 nM under setting [3] and 53.2 nM under setting [4].

“GCCUGAUCCACUUUAGGCCCAGACAGAAGGGCACACGGUCUAAGUCACAUGAGGAUCACCCAUGUGCAGGAUAUGUCUCGACUC”: the “apparent Kd” value is 8.88 nM under setting [3] and 26.2 nM under setting [4].

Regarding “UUCGAACAAGUCAGGAUAUGGUUAUUGGUGUGUGACUAGAAGGGACAUGAGGAUCACCCAUGUGCACCUACCAU”, the “apparent Kd” value was 16 nM under setting [3] and 16.7 nM under setting [4].

Regarding “CGCUACAUGAGGAUCACCCAUGUACUUACUUGCACGUGAACGAGAAGGCCACAGCAACACAGCGUGGAGGAUAUCGUGGUGCCU”, the “apparent Kd” value by setting is: under setting [1], 10.8 nM; under setting [2], 9.35 nM.

For the sequence “CGUCAUCAAGUGAGGAUAUCGUCAAAUCAAUCAGGCGAGAAGGCACAUGAGGAUCACCCAUGUCGACUCAUCAC”, the “apparent Kd” value reads like this: under setting [3], 15.4 nM; under setting [4], 22.2 nM.

For the sequence “GCGAGUAAAGCAGGAUAUCUAAUAUCACGGAAACAUGAGGAUCACCCAUGUAGAGAAGGGCUAAGUCAUACAAUUCGAACUCGC”, the “apparent Kd” value is, setting by setting: under setting [3], 14.1 nM; under setting [4], 10.5 nM.

Regarding “CCCUACGUUUCGUAGCAGUGUCAUCGAGAAGGCCCUGACAUGAGGAUCACCCAUGUUGUUACAUGGGAGGAUAUCGAUGAUGGG”, the “apparent Kd” value worked out at 23 nM under setting [1] and 6.1 nM under setting [2].

Take “UUAGAAUUGCAAGGAUAUCUAAUUUAGAUAGUAAGAGAAGGUGCUUUAUAGUUACAUGAGGAUCACCCAUGUUUUUUUGUUUAU”: the “apparent Kd” value runs as follows: under setting [1], 35.1 nM; under setting [2], 27.3 nM.

In the case of “GGCGGCGCGGGCCACCGCAGGGCCAGAAGGACAUGAGGAUCACCCAUGUGGCAGGACAGGGCGGUGUAGGAUAUGGCAGGCUGG”, the “apparent Kd” value worked out at 8.35 nM under setting [3] and 10.6 nM under setting [4].

Take “UAUAUAUAAUAUAUUAACAUGAGGAUCACCCAUGUCGCUAGACAGGAUAUAUUUUAUUUUUUUAAGUAGAAGGGUCAUAUAAUU”: the “apparent Kd” value under setting [1] turned out to be 63.7 nM and the “apparent Kd” value under setting [2] stood at 86.1 nM.
